Assay results: ChEMBL document CHEMBL1123030, “N-(Aminoalkyl)imide antineoplastic agents. Synthesis and biological activity” (J Med Chem, 1985)
The source made the active and inactive calls. No cut-off for these calls is given here.

Key:
[1] = test system: L1210; test: Compound was tested for cytotoxic activity against L1210 leukemia in vitro.; IA means Inactive; type: functional, cell-based; conditions: Mus musculus
[2] = test system: P388; test: Inhibitory activity in vivo against P388 leukemia cells in mice at a dose of 100 mg/kg upon intraperitoneal administration; type: functional, Mus musculus
How it was run: (§1)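 Tumor source was ascites fluid implanted into BDF₁ mice. Tumor inoculation and drug dosing were both intraperitoneal, given once daily for 5 days (q1d × 5). Screening and data interpretation followed the general NCI protocol.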

[3] = test system: Mus musculus; test: Compound was evaluated for inhibitory activity in vivo against P388 leukemia cells in mice at a dose of 400 mg/kg upon intraperitoneal administration; type: functional; how it was run: as §1
[4] = test system: Mus musculus; test: Compound was evaluated for inhibitory activity in vivo against P388 leukemia cells in mice at a dose of 200 mg/kg upon intraperitoneal administration; type: functional; how it was run: as §1
[5] = Cytotoxic activity against human colon adenocarcinoma in vitro; type: functional
[6] = test system: L1210; test: Cytotoxic activity against L1210 leukemia in vitro.; type: functional, Mus musculus
[7] = test system: P388; test: Inhibitory activity in vivo against P388 leukemia cells in mice at a dose of 50 mg/kg upon intraperitoneal administration; type: functional, Mus musculus; how it was run: as §1
[8] = test system: P388; test: Inhibitory activity in vivo against P388 leukemia cells in mice at a dose of 12.5 mg/kg upon intraperitoneal administration; type: functional, Mus musculus; how it was run: as §1
[9] = test system: P388; test: Inhibitory activity in vivo against P388 leukemia cells in mice at a dose of 25 mg/kg upon intraperitoneal administration; type: functional, Mus musculus; how it was run: as §1
[10] = species: Homo sapiens; test: Compound was tested for cytotoxic activity against human colon adenocarcinoma in vitro; type: functional
[11] = test system: Mus musculus; test: Compound was evaluated for inhibitory activity in vivo against P388 leukemia cells in mice at a dose of 6.25 mg/kg upon intraperitoneal administration; type: functional; how it was run: as §1
[12] = test system: Mus musculus; test: Compound was evaluated for inhibitory activity against B-16 melanoma in mice at a dose of 1.56 mg/kg upon intraperitoneal administration; type: functional
[13] = test system: Mus musculus; test: Compound was evaluated for inhibitory activity against B-16 melanoma in mice at a dose of 12.5 mg/kg upon intraperitoneal administration; type: functional
[14] = test system: Mus musculus; test: Compound was evaluated for inhibitory activity against B-16 melanoma in mice at a dose of 25 mg/kg upon intraperitoneal administration; type: functional
[15] = test system: Mus musculus; test: Compound was evaluated for inhibitory activity against B-16 melanoma in mice at a dose of 3.13 mg/kg upon intraperitoneal administration; type: functional
[16] = test system: Mus musculus; test: Compound was evaluated for inhibitory activity against B-16 melanoma in mice at a dose of 6.25 mg/kg upon intraperitoneal administration; type: functional
[17] = test system: L1210; test: Compound was tested for cytotoxic activity against L1210 leukemia in vitro; IA means inactive; type: functional, cell-based; conditions: Mus musculus
[18] = test system: Mus musculus; test: Compound was evaluated for inhibitory activity in vivo against P388 leukemia cells in mice at a dose of 60 mg/kg upon intraperitoneal administration; type: functional; how it was run: as §1
[19] = test system: Mus musculus; test: Compound was evaluated for inhibitory activity in vivo against P388 leukemia cells in mice at a dose of 7.5 mg/kg upon intraperitoneal administration; type: functional; how it was run: as §1
[20] = test system: Mus musculus; test: Compound was evaluated for inhibitory activity in vivo against P388 leukemia cells in mice at a dose of 15 mg/kg upon intraperitoneal administration; type: functional; how it was run: as §1
[21] = test system: Mus musculus; test: Compound was evaluated for inhibitory activity in vivo against P388 leukemia cells in mice at a dose of 3.75 mg/kg upon intraperitoneal administration; type: functional; how it was run: as §1
[22] = test system: Mus musculus; test: Compound was evaluated for inhibitory activity in vivo against P388 leukemia cells in mice at a dose of 3.12 mg/kg upon intraperitoneal administration; type: functional; how it was run: as §1
[23] = test system: Mus musculus; test: Compound was evaluated for inhibitory activity in vivo against P388 leukemia cells in mice at a dose of 0.75 mg/kg upon intraperitoneal administration; type: functional; how it was run: as §1
[24] = test system: Mus musculus; test: Compound was evaluated for inhibitory activity in vivo against P388 leukemia cells in mice at a dose of 1.50 mg/kg upon intraperitoneal administration; type: functional; conditions: dose 1.5 mg/kg; how it was run: as §1
[25] = test system: Mus musculus; test: Compound was evaluated for inhibitory activity in vivo against P388 leukemia cells in mice at a dose of 1.56 mg/kg upon intraperitoneal administration; type: functional; how it was run: as §1
[26] = test system: Mus musculus; test: Compound was evaluated for inhibitory activity in vivo against P388 leukemia cells in mice at a dose of 3.00 mg/kg upon intraperitoneal administration; type: functional; how it was run: as §1

| SMILES | Cytotoxic concentration [5] | Cytotoxic concentration [6] | T/C [7] | T/C [8] | T/C [9] | other results |
| --- | --- | --- | --- | --- | --- | --- |
| CN(C)CCN1C(=O)c2cccc3c(O)ccc(c23)C1=O.I | – | – | – | – | – | Cytotoxic concentration [1]: inactive; T/C [2]: 107; T/C [3]: 120; T/C [4]: 112 |
| CN(C)CCCN1C(=O)c2cc([N+](=O)[O-])cc3cc([N+](=O)[O-])cc(c23)C1=O.Cl | 1180 nM | 1420 nM | 154 | 113 | 129 | – |
| O=C1c2cccc3cc([N+](=O)[O-])cc(c23)C(=O)N1CCNCCO | – | – | – | 151 | 163 | Cytotoxic concentration [10]: 388 nM; T/C [11]: 137; T/C [12]: 112; T/C [13]: 219; T/C [14]: 216; T/C [15]: 142; T/C [16]: 174 |
| Cl.O=C1c2cccc3cc([N+](=O)[O-])cc(c23)C(=O)N1CCN1CCOCC1 | – | – | 105 | – | – | Cytotoxic concentration [17]: inactive; T/C [2]: 183 |
| COc1ccc2c3c(cccc13)C(=O)N(CCN(C)C)C2=O | – | – | 109 | – | – | Cytotoxic concentration [17]: inactive; T/C [2]: 117; T/C [4]: 133 |
| CN(C)CCN1C(=O)c2cc(N)cc3cc(N)cc(c23)C1=O.Cl.Cl.Cl | 677 nM | 337 nM | – | – | – | T/C [18]: 188; T/C [19]: 163; T/C [20]: 163; T/C [21]: 125 |
| CN(C)CCN1C(=O)c2ccc3c4c(ccc(c24)C1=O)C(=O)N(CCN(C)C)C3=O | – | – | – | – | – | T/C [11]: 125; T/C [22]: 116 |
| CCNCCN1C(=O)c2cccc3cc([N+](=O)[O-])cc(c23)C1=O.Cl | – | 700 nM | – | 129 | 162 | T/C [11]: 123 |
| Cl.O=C1c2cccc3cccc(c23)C(=O)N1CCNCCO | – | 2050 nM | 120 | – | 102 | – |
| Cl.O=C1c2cccc3cc([N+](=O)[O-])cc(c23)C(=O)N1CCN1CCNCC1 | – | 1380 nM | 136 | 116 | 129 | – |
| CN(C)CCN1C(=O)c2cc([N+](=O)[O-])cc3cc([N+](=O)[O-])cc(c23)C1=O.Cl | 41.3 nM | 36.1 nM | – | – | – | T/C [23]: 159; T/C [24]: 167; T/C [25]: 155; T/C [26]: 169; T/C [22]: 167 |
| CN(C)CCN1C(=O)c2cccc3cc([N+](=O)[O-])cc(c23)C1=O.Cl | – | 151 nM | – | – | – | Cytotoxic concentration [10]: 106 nM; T/C [11]: 164; T/C [25]: 121; T/C [22]: 138 |
| Cl.O=C1c2cc([N+](=O)[O-])cc3cc([N+](=O)[O-])cc(c23)C(=O)N1CCN1CCCCC1 | 539 nM | 287 nM | 247 | 138 | 181 | T/C [13]: 133; T/C [14]: 156; T/C [16]: 114 |
| Cl.O=C1c2cc([N+](=O)[O-])cc3cc([N+](=O)[O-])cc(c23)C(=O)N1CCN1CCOCC1 | 722 nM | 1130 nM | 147 | 112 | 131 | – |
| CN(C)CCN1C(=O)c2ccc(Cl)c3c(Cl)ccc(c23)C1=O | – | 699 nM | – | – | 107 | – |
